Test results reported in ChEMBL document CHEMBL3396961, “Novel pyrazole-5-carboxamide and pyrazole-pyrimidine derivatives: synthesis and anticancer activity” (Eur J Med Chem, 2015).

Columns and labels:
[1] = Cytotoxicity against human SGC7901 cells after 48 hrs by MTT assay; format: functional, cell-based; conditions: SGC-7901, 48 h
Procedure, shortened: (§1)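 Cells were grown to log phase in RPMI 1640 with 10% FBS and seeded at 3×10^4 cells/mL. After 24 h preincubation (37 °C, 5% CO2) they were exposed 48 h to preset concentrations, 6 wells each; vehicle 0.1% DMSO, 5-fluorouracil as reference. MTT (2.5 mg/mL in PBS) for 4 h, formazan dissolved in DMSO, A570 read. IC50 taken at 50% survival; mean ± SD of three experiments in triplicate.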

MGC-803 [2] = assay: Cytotoxicity against human MGC803 cells after 48 hrs by MTT assay; format: functional, cell-based; conditions: MGC-803, 48 h; procedure, shortened: as §1
Bcap37 = assay: Cytotoxicity against human Bcap37 cells after 48 hrs by MTT assay; format: functional, cell-based; conditions: Bcap37, 48 h; procedure, shortened: as §1
[3] = target: Telomerase reverse transcriptase (Homo sapiens, UniProt O14746); assay: Inhibition of telomerase in human MGC803 cells after 24 hrs by TRAP-PCR-ELISA; format: cell-based, MGC-803
Sequence of Telomerase reverse transcriptase (O14746 whole entry): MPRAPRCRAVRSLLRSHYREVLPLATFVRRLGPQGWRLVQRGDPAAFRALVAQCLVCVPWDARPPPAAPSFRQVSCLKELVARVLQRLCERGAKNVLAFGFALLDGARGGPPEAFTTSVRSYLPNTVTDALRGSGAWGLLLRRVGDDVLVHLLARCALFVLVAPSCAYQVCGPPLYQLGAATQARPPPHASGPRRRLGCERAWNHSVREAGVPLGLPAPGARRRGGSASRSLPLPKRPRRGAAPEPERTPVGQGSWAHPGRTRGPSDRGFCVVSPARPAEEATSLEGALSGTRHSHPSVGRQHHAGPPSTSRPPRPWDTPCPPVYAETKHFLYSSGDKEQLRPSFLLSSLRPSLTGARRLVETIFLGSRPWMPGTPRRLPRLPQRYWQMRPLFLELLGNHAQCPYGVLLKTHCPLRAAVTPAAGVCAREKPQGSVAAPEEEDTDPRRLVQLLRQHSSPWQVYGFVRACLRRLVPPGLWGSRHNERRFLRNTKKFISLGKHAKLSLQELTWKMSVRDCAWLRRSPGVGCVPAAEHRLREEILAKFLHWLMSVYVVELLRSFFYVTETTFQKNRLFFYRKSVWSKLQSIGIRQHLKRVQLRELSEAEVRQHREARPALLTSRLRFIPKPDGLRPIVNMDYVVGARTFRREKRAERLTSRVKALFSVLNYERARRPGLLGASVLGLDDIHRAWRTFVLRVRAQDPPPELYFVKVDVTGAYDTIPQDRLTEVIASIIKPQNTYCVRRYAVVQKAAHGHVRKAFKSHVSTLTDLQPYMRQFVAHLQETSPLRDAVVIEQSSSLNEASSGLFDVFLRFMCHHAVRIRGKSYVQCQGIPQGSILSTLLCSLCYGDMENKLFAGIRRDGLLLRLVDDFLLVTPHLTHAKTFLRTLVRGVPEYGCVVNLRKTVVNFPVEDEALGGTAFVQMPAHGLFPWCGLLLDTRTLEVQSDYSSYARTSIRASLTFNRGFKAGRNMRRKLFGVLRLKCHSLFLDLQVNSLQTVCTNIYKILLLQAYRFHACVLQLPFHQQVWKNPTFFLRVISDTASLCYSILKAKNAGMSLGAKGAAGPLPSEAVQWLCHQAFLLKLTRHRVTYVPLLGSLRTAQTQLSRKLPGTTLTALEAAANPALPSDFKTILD

MGC-803 [4] = assay: Cell cycle arrest in human MGC803 cells assessed as accumulation at G1 phase at 3 uM after 48 hrs by propidium iodide staining-based flow cytometry (reference value: 62.91%); format: functional
MGC-803 [5] = assay: Cell cycle arrest in human MGC803 cells assessed as accumulation at G2 phase at 3 uM after 48 hrs by propidium iodide staining-based flow cytometry (reference value: 6.7%); format: functional
MGC-803 [6] = assay: Cell cycle arrest in human MGC803 cells assessed as accumulation at S phase at 3 uM after 48 hrs by propidium iodide staining-based flow cytometry (reference value: 30.38%); format: functional

| SMILES | IC50 [1] [µM] | IC50 (MGC-803 [2]) [µM] | IC50 (Bcap37) [µM] | IC50 [3] [µM] | Activity (MGC-803 [4]) [%] | Activity (MGC-803 [5]) [%] | Activity (MGC-803 [6]) [%] |
| --- | --- | --- | --- | --- | --- | --- | --- |
| CCCc1nn(C)c(C(N)=O)c1NC(=O)/C=C/c1ccccc1 | 8.11 | 3.44 | 46.7 | 1.98 |  |  |  |
| CCCc1nn(C)c(C(N)=O)c1NC(=O)c1cc(OC)c(OC)c(OC)c1 | 13.4 | 4.57 | 40.4 | 7.87 |  |  |  |
| CCCc1nn(C)c(C(N)=O)c1NC(=O)/C=C/c1cc(OC)c(OC)c(OC)c1 | 12.8 | 4.24 | 55.7 | 3.49 |  |  |  |
| CCCc1nn(C)c(C(N)=O)c1NC(=O)c1cc(OC)c(OC)cc1OC | 34.8 | 29.5 | 33.5 | 12.2 |  |  |  |
| CCCc1nn(C)c(C(N)=O)c1NC(=O)/C=C/c1ccco1 | 8.3 | 3.01 | 10.5 | 1.02 | 59.82 | 2.46 | 42.2 |
| CCCc1nn(C)c2c(=O)[nH]c(/C=C/c3ccccc3)nc12 | 17.2 | 22.6 | 45.3 |  |  |  |  |
| CCCc1nn(C)c2c(=O)[nH]c(/C=C/c3cc(OC)c(OC)c(OC)c3)nc12 | 25.7 | 32.8 | 37.4 | 19 |  |  |  |
| CCCc1nn(C)c2c(=O)[nH]c(/C=C/c3ccco3)nc12 | 10.3 | 7.14 | 28.7 | 15.2 |  |  |  |
| O=c1[nH]cc(F)c(=O)[nH]1 [FLUOROURACIL] | 6.56 |  | 5.18 |  |  |  |  |
